Source: ChEMBL document CHEMBL2086354, “Testing the promiscuity of commercial kinase inhibitors against the AGC kinase group using a split-luciferase screen” (J Med Chem, 2012)
Activity calls are given as the source filed them. The rule behind the calls is not given here.

Assays:
[1] = biological target: T1, Serine/threonine-protein kinase Sgk2 (Homo sapiens) (UniProt Q9HBY8); assay: Inhibition of SGK2 at 10 uM by luciferase assay
T1 sequence (whole entry): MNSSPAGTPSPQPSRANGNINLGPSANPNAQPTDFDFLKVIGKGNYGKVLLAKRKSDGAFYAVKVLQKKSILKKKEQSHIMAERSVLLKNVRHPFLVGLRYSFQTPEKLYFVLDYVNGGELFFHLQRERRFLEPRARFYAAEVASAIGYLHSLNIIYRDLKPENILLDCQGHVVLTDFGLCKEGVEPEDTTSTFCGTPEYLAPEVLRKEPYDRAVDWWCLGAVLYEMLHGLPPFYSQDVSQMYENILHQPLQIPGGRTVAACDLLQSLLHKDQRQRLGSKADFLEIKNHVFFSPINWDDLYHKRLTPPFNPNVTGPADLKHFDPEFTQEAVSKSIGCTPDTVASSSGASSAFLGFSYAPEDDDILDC
Procedure, shortened: (§1)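 Cell-free split-luciferase competitive binding assay. Cfluc-kinase fusion mRNA was co-translated with Fos-Nfluc mRNA in rabbit reticulocyte lysate at 30 °C for 90 min, frozen at −80 °C overnight and thawed on ice. Lysate held tracer 2 at 120 nM final and inhibitor at 10 μM final (DMSO), 1 h at room temperature. Luciferin reagent was added and luminescence read (1 s integration), in duplicate.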

[2] = biological target: Aurora kinase B (Homo sapiens) (UniProt Q96GD4); assay: Inhibition of Aurora kinase B at 10 uM by luciferase assay; procedure, shortened: as §1
[3] = biological target: T2, Aurora kinase C (Homo sapiens) (UniProt Q9UQB9); assay: Inhibition of Aurora kinase C at 10 uM by luciferase assay; procedure, shortened: as §1
T2 sequence (whole entry): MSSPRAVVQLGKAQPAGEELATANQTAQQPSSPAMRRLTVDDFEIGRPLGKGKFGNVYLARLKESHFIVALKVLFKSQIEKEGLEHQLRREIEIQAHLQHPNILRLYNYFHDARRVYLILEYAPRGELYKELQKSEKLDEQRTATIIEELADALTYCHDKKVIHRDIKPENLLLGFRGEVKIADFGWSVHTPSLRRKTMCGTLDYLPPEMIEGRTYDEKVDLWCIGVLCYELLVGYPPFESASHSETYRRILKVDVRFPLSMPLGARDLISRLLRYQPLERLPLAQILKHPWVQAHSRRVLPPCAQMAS

[4] = Inhibition of Protein kinase A at 10 uM by luciferase assay; procedure, shortened: as §1
[5] = biological target: T3, Myotonin-protein kinase (Homo sapiens) (UniProt Q09013); assay: Inhibition of DMPK at 10 uM by luciferase assay; procedure, shortened: as §1
T3 sequence (whole entry): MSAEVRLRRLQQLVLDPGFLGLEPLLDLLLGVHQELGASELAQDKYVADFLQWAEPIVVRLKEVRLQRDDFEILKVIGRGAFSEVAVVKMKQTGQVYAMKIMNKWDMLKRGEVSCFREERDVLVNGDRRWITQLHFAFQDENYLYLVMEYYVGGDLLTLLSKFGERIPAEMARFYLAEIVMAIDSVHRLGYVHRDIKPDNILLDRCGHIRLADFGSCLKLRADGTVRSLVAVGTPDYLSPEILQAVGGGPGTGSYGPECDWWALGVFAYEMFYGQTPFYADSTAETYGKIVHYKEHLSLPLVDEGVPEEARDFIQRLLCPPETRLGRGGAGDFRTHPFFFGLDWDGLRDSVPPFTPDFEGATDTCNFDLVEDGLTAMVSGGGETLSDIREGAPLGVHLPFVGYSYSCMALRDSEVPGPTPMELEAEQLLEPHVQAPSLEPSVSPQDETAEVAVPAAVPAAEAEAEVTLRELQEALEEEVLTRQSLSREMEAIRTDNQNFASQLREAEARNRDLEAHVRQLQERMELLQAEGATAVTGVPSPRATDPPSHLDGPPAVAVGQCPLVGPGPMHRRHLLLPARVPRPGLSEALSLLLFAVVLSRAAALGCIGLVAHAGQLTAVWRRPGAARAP

[6] = biological target: Serine/threonine-protein kinase 32B (Homo sapiens) (UniProt Q9NY57); assay: Inhibition of STK32B at 10 uM by luciferase assay; procedure, shortened: as §1
[7] = biological target: Protein kinase C gamma type (Homo sapiens) (UniProt P05129); assay: Inhibition of Protein kinase C gamma type at 10 uM by luciferase assay
Procedure, shortened: (§2)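 Cell-free split-firefly-luciferase competitive binding assay: Cfluc-kinase fusion mRNA co-translated with Fos-Nfluc mRNA in rabbit reticulocyte lysate, 30 °C for 90 min, then frozen at −80 °C and thawed on ice. Luminescence read after luciferin reagent, in duplicate. Percent inhibition = 1 − (background-subtracted signal ÷ DMSO positive control).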

[8] = biological target: Protein kinase C theta type (Homo sapiens) (UniProt Q04759); assay: Inhibition of Protein kinase C theta type at 10 uM by luciferase assay; procedure, shortened: as §1
[9] = biological target: Protein kinase C eta type (Homo sapiens) (UniProt P24723); assay: Inhibition of Protein kinase C eta type at 10 uM by luciferase assay; procedure, shortened: as §1
[10] = biological target: Protein kinase C delta type (Homo sapiens) (UniProt Q05655); assay: Inhibition of Protein kinase C delta type at 10 uM by luciferase assay; procedure, shortened: as §2
[11] = biological target: T4, Protein kinase C epsilon type (Homo sapiens) (UniProt Q02156); assay: Inhibition of Protein kinase C epsilon type at 10 uM by luciferase assay; procedure, shortened: as §2
T4 sequence (whole entry): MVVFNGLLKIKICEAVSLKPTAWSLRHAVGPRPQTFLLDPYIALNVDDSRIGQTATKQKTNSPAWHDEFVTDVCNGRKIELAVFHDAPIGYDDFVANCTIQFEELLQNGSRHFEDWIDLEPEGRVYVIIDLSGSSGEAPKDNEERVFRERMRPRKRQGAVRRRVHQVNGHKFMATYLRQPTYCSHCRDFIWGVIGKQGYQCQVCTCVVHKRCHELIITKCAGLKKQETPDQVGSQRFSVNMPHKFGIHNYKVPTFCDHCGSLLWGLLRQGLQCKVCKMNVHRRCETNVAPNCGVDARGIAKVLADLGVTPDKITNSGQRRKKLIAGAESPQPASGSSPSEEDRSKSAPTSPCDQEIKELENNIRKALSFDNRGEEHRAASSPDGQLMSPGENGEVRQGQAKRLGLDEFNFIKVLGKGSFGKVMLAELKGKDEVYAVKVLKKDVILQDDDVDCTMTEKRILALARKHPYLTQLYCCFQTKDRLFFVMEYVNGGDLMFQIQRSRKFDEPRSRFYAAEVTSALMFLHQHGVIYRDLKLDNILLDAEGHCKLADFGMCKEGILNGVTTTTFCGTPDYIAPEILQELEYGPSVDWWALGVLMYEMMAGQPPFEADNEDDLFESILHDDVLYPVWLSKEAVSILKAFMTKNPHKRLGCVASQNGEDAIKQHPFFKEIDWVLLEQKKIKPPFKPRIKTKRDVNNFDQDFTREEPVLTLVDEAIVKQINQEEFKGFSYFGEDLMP

[12] = biological target: RAC-gamma serine/threonine-protein kinase (Homo sapiens) (UniProt Q9Y243); assay: Inhibition of AKT3 at 10 uM by luciferase assay; procedure, shortened: as §2
[13] = biological target: RAC-beta serine/threonine-protein kinase (Homo sapiens) (UniProt P31751); assay: Inhibition of AKT2 at 10 uM by luciferase assay; procedure, shortened: as §2
[14] = biological target: RAC-alpha serine/threonine-protein kinase (Homo sapiens) (UniProt P31749); assay: Inhibition of AKT1 at 10 uM by luciferase assay; procedure, shortened: as §2
[15] = biological target: T5, cAMP-dependent protein kinase catalytic subunit PRKX (Homo sapiens) (UniProt P51817); assay: Inhibition of PRKX at 10 uM by luciferase assay; procedure, shortened: as §1
T5 sequence (whole entry): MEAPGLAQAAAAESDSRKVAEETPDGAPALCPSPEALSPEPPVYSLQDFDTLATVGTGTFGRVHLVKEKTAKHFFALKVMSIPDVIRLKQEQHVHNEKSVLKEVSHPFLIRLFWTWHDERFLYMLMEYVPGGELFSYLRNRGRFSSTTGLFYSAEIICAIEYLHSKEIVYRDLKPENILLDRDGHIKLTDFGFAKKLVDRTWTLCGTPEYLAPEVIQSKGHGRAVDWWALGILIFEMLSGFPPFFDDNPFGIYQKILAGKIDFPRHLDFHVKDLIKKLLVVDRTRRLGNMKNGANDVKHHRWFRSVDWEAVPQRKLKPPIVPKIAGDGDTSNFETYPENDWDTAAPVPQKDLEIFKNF

[16] = biological target: T6, Serine/threonine-protein kinase Sgk3 (Homo sapiens) (UniProt Q96BR1); assay: Inhibition of SGK3 at 10 uM by luciferase assay; procedure, shortened: as §1
T6 sequence (whole entry): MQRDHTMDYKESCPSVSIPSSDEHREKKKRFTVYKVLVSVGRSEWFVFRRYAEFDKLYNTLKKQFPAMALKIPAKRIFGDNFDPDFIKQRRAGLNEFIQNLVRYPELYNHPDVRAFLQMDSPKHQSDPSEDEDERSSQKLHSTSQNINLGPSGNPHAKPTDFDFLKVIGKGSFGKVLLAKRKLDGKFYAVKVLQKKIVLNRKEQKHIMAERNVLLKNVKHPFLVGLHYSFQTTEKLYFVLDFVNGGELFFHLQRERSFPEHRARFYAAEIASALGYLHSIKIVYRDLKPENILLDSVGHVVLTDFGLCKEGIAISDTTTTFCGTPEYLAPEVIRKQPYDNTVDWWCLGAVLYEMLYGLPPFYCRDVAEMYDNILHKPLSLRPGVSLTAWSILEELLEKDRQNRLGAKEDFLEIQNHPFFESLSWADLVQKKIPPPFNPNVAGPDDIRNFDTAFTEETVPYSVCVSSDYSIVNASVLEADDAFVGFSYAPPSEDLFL

Sequence of Protein kinase C theta type (Homo sapiens) (Q04759 whole entry, looked up): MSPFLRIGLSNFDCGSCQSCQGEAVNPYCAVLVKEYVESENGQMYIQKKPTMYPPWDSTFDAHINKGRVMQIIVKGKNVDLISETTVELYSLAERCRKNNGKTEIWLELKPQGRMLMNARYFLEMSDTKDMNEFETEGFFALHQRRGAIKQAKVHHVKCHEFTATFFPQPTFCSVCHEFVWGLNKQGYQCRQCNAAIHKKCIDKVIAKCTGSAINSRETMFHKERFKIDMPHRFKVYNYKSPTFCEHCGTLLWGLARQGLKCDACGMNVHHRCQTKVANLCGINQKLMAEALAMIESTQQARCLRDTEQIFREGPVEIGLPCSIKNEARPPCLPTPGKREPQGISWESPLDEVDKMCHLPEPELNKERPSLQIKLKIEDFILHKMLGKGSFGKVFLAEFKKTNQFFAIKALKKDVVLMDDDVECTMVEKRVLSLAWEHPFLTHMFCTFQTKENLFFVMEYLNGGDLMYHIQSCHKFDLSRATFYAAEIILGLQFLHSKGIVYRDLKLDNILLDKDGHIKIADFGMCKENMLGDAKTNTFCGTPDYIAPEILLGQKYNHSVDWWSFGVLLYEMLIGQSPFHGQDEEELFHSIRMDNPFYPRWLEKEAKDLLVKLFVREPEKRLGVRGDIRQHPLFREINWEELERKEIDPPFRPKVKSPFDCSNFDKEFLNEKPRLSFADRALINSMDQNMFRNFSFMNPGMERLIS
Sequence of Aurora kinase B (Homo sapiens) (Q96GD4 whole entry): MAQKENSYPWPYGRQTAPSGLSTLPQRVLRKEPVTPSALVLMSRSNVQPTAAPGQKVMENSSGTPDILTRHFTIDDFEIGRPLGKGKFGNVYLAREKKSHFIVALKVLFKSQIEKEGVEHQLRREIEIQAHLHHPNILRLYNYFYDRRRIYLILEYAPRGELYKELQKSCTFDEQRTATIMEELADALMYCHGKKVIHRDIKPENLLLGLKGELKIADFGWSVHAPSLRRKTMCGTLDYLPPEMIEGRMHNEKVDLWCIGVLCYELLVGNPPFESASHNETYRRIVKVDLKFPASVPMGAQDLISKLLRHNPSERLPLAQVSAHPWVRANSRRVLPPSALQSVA
Sequence of Serine/threonine-protein kinase 32B (Homo sapiens) (Q9NY57 whole entry): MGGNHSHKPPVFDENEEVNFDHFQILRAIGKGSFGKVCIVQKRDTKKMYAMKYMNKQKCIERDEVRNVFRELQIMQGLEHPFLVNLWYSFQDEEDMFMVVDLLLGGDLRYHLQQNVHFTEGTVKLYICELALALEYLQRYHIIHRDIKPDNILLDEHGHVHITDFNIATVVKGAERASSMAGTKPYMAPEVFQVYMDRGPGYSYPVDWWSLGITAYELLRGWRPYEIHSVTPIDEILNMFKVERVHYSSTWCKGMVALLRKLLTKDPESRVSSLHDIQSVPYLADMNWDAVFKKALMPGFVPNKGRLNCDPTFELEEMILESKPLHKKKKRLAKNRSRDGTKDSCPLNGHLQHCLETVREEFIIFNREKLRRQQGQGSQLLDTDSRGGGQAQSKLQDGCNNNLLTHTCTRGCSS
Sequence of Protein kinase C eta type (Homo sapiens) (P24723 whole entry): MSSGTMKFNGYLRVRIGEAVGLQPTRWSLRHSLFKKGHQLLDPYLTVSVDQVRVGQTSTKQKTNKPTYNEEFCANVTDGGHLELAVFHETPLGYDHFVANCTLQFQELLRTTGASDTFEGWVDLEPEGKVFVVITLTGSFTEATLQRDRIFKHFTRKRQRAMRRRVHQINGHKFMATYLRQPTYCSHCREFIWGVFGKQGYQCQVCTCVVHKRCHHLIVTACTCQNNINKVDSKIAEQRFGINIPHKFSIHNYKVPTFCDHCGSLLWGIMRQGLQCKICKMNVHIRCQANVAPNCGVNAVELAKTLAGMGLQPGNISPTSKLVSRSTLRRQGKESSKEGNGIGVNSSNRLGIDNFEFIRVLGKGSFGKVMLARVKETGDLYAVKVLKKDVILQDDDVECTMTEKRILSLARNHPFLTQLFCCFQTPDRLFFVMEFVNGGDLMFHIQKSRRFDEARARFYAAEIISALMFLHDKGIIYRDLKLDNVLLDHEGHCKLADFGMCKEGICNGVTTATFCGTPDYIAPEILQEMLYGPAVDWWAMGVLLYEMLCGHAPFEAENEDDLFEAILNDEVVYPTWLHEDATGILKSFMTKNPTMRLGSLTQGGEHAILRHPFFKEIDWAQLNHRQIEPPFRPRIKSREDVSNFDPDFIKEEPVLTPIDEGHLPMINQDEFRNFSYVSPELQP
Sequence of RAC-gamma serine/threonine-protein kinase (Homo sapiens) (Q9Y243 whole entry): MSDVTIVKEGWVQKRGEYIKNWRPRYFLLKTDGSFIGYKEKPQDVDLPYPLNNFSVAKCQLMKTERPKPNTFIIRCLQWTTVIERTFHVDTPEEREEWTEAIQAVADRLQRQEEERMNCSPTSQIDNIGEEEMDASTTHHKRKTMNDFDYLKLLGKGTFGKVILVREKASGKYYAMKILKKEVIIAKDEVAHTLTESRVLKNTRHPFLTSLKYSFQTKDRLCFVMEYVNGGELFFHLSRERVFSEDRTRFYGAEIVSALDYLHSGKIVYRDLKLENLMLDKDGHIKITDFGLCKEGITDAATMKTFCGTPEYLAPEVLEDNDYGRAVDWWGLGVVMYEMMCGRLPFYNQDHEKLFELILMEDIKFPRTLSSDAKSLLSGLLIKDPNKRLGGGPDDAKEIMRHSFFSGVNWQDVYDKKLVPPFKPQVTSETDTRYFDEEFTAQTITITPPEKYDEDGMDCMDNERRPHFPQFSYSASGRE
Sequence of RAC-beta serine/threonine-protein kinase (Homo sapiens) (P31751 whole entry): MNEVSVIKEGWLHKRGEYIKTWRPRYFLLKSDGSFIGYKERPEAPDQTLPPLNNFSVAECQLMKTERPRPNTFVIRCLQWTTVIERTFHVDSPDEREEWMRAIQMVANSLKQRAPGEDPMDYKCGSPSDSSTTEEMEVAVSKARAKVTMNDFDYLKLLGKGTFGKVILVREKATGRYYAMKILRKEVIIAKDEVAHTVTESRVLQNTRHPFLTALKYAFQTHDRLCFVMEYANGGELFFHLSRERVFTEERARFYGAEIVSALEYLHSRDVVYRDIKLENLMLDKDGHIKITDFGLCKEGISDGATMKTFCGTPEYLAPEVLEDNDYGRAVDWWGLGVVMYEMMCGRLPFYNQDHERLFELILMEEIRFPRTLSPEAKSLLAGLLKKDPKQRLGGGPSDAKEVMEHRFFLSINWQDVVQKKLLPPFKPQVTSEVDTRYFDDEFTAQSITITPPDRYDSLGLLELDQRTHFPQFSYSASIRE
Sequence of Protein kinase C delta type (Homo sapiens) (Q05655 whole entry, looked up): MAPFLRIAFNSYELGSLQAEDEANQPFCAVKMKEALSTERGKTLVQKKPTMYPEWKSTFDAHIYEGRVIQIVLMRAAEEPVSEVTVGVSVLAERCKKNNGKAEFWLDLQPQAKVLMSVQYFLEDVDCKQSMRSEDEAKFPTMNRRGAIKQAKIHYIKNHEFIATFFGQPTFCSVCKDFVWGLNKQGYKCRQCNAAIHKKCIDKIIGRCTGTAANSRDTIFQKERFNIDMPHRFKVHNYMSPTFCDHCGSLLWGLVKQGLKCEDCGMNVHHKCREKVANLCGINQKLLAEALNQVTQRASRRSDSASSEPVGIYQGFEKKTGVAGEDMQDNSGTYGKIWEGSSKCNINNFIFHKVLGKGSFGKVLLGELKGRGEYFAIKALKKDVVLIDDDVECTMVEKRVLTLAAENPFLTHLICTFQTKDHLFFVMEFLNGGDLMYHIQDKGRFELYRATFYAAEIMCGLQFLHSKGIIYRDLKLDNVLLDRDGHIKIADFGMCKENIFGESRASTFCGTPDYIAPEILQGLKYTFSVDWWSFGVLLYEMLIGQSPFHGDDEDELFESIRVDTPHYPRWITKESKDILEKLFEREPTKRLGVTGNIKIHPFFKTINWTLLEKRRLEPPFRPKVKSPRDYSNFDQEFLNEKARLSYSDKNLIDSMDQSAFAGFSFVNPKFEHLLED
Sequence of RAC-alpha serine/threonine-protein kinase (Homo sapiens) (P31749 whole entry): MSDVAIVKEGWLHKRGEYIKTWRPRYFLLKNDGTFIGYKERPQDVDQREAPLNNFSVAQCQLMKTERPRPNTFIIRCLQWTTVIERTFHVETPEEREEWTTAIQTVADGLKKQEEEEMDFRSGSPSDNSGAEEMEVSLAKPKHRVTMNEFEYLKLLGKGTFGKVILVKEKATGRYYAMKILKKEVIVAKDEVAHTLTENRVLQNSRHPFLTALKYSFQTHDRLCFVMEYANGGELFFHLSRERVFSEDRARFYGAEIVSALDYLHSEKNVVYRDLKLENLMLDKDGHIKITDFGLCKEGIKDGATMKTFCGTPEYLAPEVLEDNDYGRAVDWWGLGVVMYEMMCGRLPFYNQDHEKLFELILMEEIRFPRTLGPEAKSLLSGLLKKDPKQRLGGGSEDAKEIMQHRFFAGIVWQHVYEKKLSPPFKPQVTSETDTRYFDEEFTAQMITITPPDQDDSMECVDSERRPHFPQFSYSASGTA

`O=C1NC(=O)c2c1c1c3ccccc3n3c1c1c2c2ccccc2n1C1CCC3O1` gave an inhibition [1] of over 60%.

`COc1cc2c(Nc3ccc(NC(=O)c4ccccc4)cc3)ncnc2cc1OCCCN1CCOCC1` gave an inhibition [2] of over 50% and an inhibition [3] of over 50%.

Work on `CC(C)(C)n1nc(-c2ccc(Cl)cc2)c2c(N)ncnc21` yielded an inhibition [4] of 19%, an inhibition [5] of 32% and an inhibition [6] of over 40%.

For `CN(C)CCCn1cc(C2=C(c3c[nH]c4ccccc34)C(=O)NC2=O)c2ccccc21`, the inhibition [7] was “inactive”, the inhibition [8] was “inactive” and the inhibition [9] was “inactive”.

For `Cn1cc(C2=C(c3cn(CCCSC(=N)N)c4ccccc34)C(=O)NC2=O)c2ccccc21`, the inhibition [10] was 47%, the inhibition [7] was 47% and the inhibition [11] was 47%. The inhibition [8] was 47% and the inhibition [9] was 47%.

With `O=C1NC(=O)c2c1c1c3ccccc3[nH]c1c1[nH]c3ccccc3c21` the inhibition [10] was “inactive”, the inhibition [7] was “inactive” and the inhibition [12] was “inactive”. The inhibition [13] was “inactive”, the inhibition [11] was “inactive” and the inhibition [14] was “inactive”.

In the case of `O=S(=O)(c1cccc2cnccc12)N1CCCNCC1`, the inhibition [15] is reported as “Active” and the inhibition [4] is reported as “Active”.

`O=C(c1ccc(Nc2nccc(-c3cc4ccccc4s3)n2)cc1)N1CCC(N2CCCC2)CC1` showed an inhibition [1] of over 60%, an inhibition [2] of over 29% and an inhibition [16] of over 60%. It also gave an inhibition [15] of over 29%, an inhibition [11] of over 29% and an inhibition [8] of over 29%. It also gave an inhibition [9] of 83%.

For `NC(=O)Nc1sc(-c2ccc(F)cc2)cc1C(N)=O`, the inhibition [2] was over 25%, the inhibition [3] was over 25% and the inhibition [9] was “Active”.

In the case of `O=S(=O)(c1cccc2c(Cl)cccc12)N1CCCNCC1`, the inhibition [15] is reported as “inactive”.

Work on `O=S(=O)(NCCNC/C=C/c1ccc(Br)cc1)c1cccc2cnccc12` yielded an inhibition [1] of 20%, an inhibition [16] of 20% and an inhibition [15] of over 65%. It also gave an inhibition [4] of over 65%, an inhibition [8] of 20% and an inhibition [9] of 20%.

For `CO[C@@H]1[C@H](N(C)C(=O)c2ccccc2)C[C@H]2O[C@]1(C)n1c3ccccc3c3c4c(c5c6ccccc6n2c5c31)C(=O)NC4`, the inhibition [6] was “Active”.

In the case of `C[C@@H](N)[C@H]1CC[C@H](C(=O)Nc2ccncc2)CC1`, the inhibition [15] is reported as “Active”.

With `COc1cc2ncn(-c3cc(OCc4ccccc4C(F)(F)F)c(C(N)=O)s3)c2cc1OC` the inhibition [2] was over 25% and the inhibition [3] was over 25%.

`Cc1ccc(-c2nn(C(C)(C)C)c3ncnc(N)c23)cc1` gave an inhibition [4] of 19%, an inhibition [5] of 32% and an inhibition [6] of over 40%.

In the case of `O=S(=O)(c1cccc2c(O)nccc12)N1CCCNCC1`, the inhibition [15] is reported as “Active”.

With `Cc1[nH]c(/C=C2\C(=O)Nc3ccc(S(=O)(=O)Cc4c(Cl)cccc4Cl)cc32)c(C)c1C(=O)N1CCC[C@@H]1CN1CCCC1` the inhibition [2] was over 25% and the inhibition [3] was over 25%.

`O=C1NC(=O)c2cc(Nc3ccc(F)cc3)c(Nc3ccc(F)cc3)cc21` gave an inhibition [7] of 22% and an inhibition [5] of 30%.

For `Fc1ccc(Cl)cc1-c1nc(Nc2ccncc2)c2nccnc2n1`, the inhibition [12] was over 25%, the inhibition [13] was over 25% and the inhibition [11] was over 25%. For the same molecule, the inhibition [14] was over 25%, the inhibition [8] was over 25% and the inhibition [9] was over 25%.
